Data from article PMC9868778 (Planta Medica, 2022).
Where “and” joins values, the source holds several entries; their conditions need not be identical. Equal values may be shown once. Read-outs that look alike come from different tables or passages of the source.

Assays:
[1] = tested on: placental tissue; experiment: Viability and functionality of placental tissue during ex vivo perfusion; set-up: species or system human
In short: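 Ex vivo perfusion of human placental cotyledons with 100 mL medium per circuit. Fetal circuit gassed with 95% N2/5% CO2, maternal with 95% air/5% CO2. […] Glucose and lactate were measured by blood gas analyser at the start and end of perfusion; β-hCG and leptin by ELISA. Values were normalized to perfusion time and cotyledon weight; Brown-Forsythe/Welch ANOVA with Dunnett's T3.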

[2] = Fraction unbound in placental homogenate; type: in vitro ADME, human; conditions: for fraction unbound at 240 min, 2 µM: human, placental homogenate (5-fold diluted in PBS)
[3] = for transfer across the placental barrier (maternal to fetal circuit): 5 µM added to maternal circuit, 360 min perfusion; for time to steady-state concentration: 5 µM in maternal circuit; for steady-state concentration, fetal side / steady-state concentration, maternal side: % of initially analyzed concentration in the maternal sample; for F perfusate (% found): fetal perfusate after 360 min; for F perfusate (% found) / M perfusate (% found): % of initial amount; for M perfusate (% found): maternal perfusate after 360 min
[4] = Perfusion system adherence test; type: in vitro ADME; conditions: % of initially analyzed concentration, 360 min, 5 µM in PM, n = 3
In short: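 No placenta in the chamber; only the maternal circuit was run, for 360 min. Test compound was dissolved directly in perfusion medium at a final 5 µM and run on its own. Quantified by U(H)PLC-MS/MS and expressed as % of the initial maternal concentration. Three independent experiments, mean ± SD.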

[5] = tested on: placental tissue; experiment: Histopathological evaluation of perfused placental tissue; set-up: species or system human
In short: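 Human placental tissue after ex vivo perfusion: sections taken immediately afterwards from the perfused area, the non-perfused area and the transitional area. Fixed in 4% paraformaldehyde ≥24 h, paraffin-embedded, cut at 2–3 µm. Stained with H&E, plus a modified Gram stain (Braun-Brenn) to check for bacterial contamination. Scored for intravascular thrombi, cytotrophoblast vacuolization, hydropic villous changes and villous endothelium viability, compared against non-perfused tissue.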

[6] = Stability of compounds in PBS, perfusion medium and placental homogenate; type: in vitro ADME, human; conditions: 360 min, 4 °C and 37 °C
[7] = tested on: 5-HT 1A receptors; conditions: expressed in human CHO cell membranes ref 22; cited from earlier work
[8] = tested on: serotonin transporter; conditions: expressed in murine S6 cells ref 23; cited from earlier work
[9] = tested on: noradrenaline transporter; conditions: expressed in murine N1 cells ref 23; cited from earlier work
[10] = 5 µM, compared with antipyrine control perfusions
[11] = during 360 min, control perfusions
[12] = perfused tissue, individual experiments 1-4
[13] = perfused tissue, individual experiments 1-4, listed as Protopine

Compound | effect on placental viability and metabolic activity (glucose consumption, lactate production) [1, 10] | fraction unbound at 240 min, 2 µM [2] | transfer across the placental barrier (maternal to fetal circuit) [3] | time to steady-state concentration [3] | steady-state concentration, fetal side [3] [%] | steady-state concentration, maternal side [3] | F perfusate (% found) [3] [%] | M perfusate (% found) [3] [%] | adherence to perfusion equipment (compound lost) [4] | other results
CN(C)CCCC1(c2ccc(F)cc2)OCc2cc(C#N)ccc21 (stereo not drawn) [citalopram] | did not impair placental viability and metabolic activity | 0.21 ± 0.01 | crossed the human placental barrier | approximately 60 min | 11 | 22% | 6.4 | 11.4 | 48.4% and 48.4 ± 12.9% | –
CN1C(=O)CN=C(c2ccccc2)c2cc(Cl)ccc21 [diazepam] | did not impair placental viability and metabolic activity | – | crossed the human placental barrier | approximately 45 min | – | – | – | 7.9 | 54.8% and 54.8 ± 12.7% | steady-state concentration (side not specified) ([3]; % of initially analyzed concentration, slow decrease until 360 min): 24%
Cc1cc(=O)n(-c2ccccc2)n1C [antipyrine] | – | 1 | readily crossed the placental barrier | approximately 120 min | – | – | 19.8 | 22.0 | 7.4 ± 4.7% | leptin production ([1]; control perfusions): 334.8 pg/g/min; β-hCG production ([1]; control perfusions): 95.7 mU/g/min; lactate production [1, 11]: 0.27 µmol/g/min; total glucose consumption [1, 11]: 0.39 µmol/g/min; time to equilibrium between maternal and fetal circuits ([3]; connectivity control in perfusions with protopine): 120 to 240 min
protopine | did not impair placental viability and metabolic activity | – | rapidly transferred from the maternal to the fetal circuit | – | ~20 | approximately 27% | 14.0 | 23.1 | 20.4% and 20.4 ± 9.5% | effect on β-hCG and leptin production [1, 10]: did not inhibit; effect on placental viability and metabolic activity (glucose consumption, lactate production) ([1]; 5 µM, compared with antipyrine control perfusions, listed as Protopine): did not affect placental viability or functionality; damage of placental tissue (endothelium, vascular rupture, thrombi, trophoblast vacuolization) ([5]; overall assessment): did not cause apparent damage of placental tissue; Thrombi in vessels of stem villi [5, 12]: 0%; Thrombi in villous vessels [5, 12]: 5%; Thrombi in villous vessels [5, 13]: 1% and 0%; Vacuolated trophoblast in villi [5, 13]: 0% and 20% and 1% (2×); Fraction unbound (fu,hom) ([2]; placental homogenate vs PBS, 2 µM, 240 min, 37 °C, 3 donors): 0.48 ± 0.04; stability in PM [6]: slightly less stable; ligand at 5-HT 1A receptors [7]: ligand at 5-HT 1A receptors; inhibition of serotonin transporter [8]: inhibitor; inhibition of noradrenaline transporter [9]: inhibitor; transfer across the placental barrier (maternal to fetal circuit) ([3]; listed as Protopine): transferred from the maternal to the fetal circuit; fetal-maternal concentration ratio (FM ratio) ([3]; after 360 min, antipyrine from control perfusions): 0.75; Final recovery (% found) ([3]; sum of fetal and maternal perfusates, sampling and system adherence, 360 min): 71.4 ± 8.6%
